Laboratory results: ChEMBL document CHEMBL1131409, “Human telomerase inhibition by regioisomeric disubstituted amidoanthracene-9,10-diones” (J Med Chem, 1998)

Tests used:
[1] = molecular target: Telomerase reverse transcriptase (Homo sapiens, UniProt O14746); assay: Inhibitory activity of telomerase was measured using the TRAP assay.
Procedure, shortened: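 Cell-free modified TRAP with extracts from exponentially growing A2780 ovarian carcinoma cells. 0.04 μg protein was incubated with TS primer, dNTPs (50 μM each) and [α-32P]dCTP in TRAP buffer (pH 8.3, 68 mM KCl) ± agent, up to 50 μM final, for 20 min at 25 °C. Then 80 °C for 5 min, CX primer plus Taq, 31 PCR cycles. Products read by gel phosphorimaging/autoradiography or filter scintillation counting. IC50 taken as 50% inhibition relative to controls.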

SK-OV-3 = assay: In vitro cytotoxicity against SKOV-3 ovarian cells using the sulforhodamine B(SRB) assay.; assay type: functional, cell-based; details: Homo sapiens
Procedure, shortened: (§1)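 SRB growth assay. 3000–6000 cells were seeded and attached overnight. Agents were dissolved at 500 μM in water and added in quadruplicate at final 0.05, 0.25, 1, 5 and 25 μM. After 96 h, cells were fixed with cold 10% TCA and stained with 0.4% SRB. A540 was expressed as percent of untreated control and the 50% growth-inhibitory concentration was derived.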

A2780 = assay: In vitro cytotoxicity against A2780 ovarian cells using the sulforhodamine B(SRB) assay.; assay type: functional, cell-based; details: Homo sapiens; procedure, shortened: as §1
CH1 = assay: In vitro cytotoxicity against CH1 ovarian cells using the sulforhodamine B(SRB) assay.; assay type: functional, cell-based; details: Homo sapiens; procedure, shortened: as §1

Chain of Telomerase reverse transcriptase (O14746 whole entry): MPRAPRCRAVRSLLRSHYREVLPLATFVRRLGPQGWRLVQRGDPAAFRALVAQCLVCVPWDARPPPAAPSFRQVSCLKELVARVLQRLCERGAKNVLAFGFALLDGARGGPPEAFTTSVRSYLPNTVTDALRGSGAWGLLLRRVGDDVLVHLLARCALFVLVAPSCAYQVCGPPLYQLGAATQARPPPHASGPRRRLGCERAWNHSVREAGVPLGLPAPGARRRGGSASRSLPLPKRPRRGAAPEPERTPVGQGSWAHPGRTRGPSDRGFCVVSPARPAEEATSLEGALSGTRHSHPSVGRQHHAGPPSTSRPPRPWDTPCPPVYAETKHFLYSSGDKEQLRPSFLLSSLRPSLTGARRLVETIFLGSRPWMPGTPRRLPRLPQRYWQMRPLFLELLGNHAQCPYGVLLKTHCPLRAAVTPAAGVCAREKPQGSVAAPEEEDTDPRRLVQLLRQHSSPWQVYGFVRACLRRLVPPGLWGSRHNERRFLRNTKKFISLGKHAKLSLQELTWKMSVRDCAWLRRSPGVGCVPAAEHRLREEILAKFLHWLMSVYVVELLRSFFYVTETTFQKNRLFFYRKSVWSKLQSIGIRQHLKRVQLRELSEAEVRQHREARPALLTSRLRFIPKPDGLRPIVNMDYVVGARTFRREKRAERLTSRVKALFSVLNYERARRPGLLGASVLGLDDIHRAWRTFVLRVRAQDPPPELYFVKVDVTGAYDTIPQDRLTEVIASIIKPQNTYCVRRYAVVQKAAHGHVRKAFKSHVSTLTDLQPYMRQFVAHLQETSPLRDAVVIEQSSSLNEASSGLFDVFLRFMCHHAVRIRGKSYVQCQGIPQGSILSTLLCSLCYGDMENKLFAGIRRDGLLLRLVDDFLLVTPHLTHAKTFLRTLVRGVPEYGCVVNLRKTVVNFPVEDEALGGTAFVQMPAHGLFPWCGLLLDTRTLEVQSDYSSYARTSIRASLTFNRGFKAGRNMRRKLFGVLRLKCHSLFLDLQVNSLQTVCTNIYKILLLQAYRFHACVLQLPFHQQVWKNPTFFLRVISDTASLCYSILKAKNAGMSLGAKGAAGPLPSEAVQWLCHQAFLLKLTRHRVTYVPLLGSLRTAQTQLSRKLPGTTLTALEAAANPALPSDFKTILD

Structure (SMILES)	IC50 [1]	IC50 (SK-OV-3)	IC50 (A2780)	IC50 (CH1)
C[N+](C)(C)CCC(=O)Nc1ccc(NC(=O)CC[N+](C)(C)C)c2c1C(=O)c1ccccc1C2=O	7 µM	–	–	–
CCN(CC)CCC(=O)Nc1ccc(NC(=O)CCN(CC)CC)c2c1C(=O)c1ccccc1C2=O	–	1.4 µM	0.2 µM	0.26 µM
C[N+]1(CCC(=O)Nc2cccc3c2C(=O)c2cccc(NC(=O)CC[N+]4(C)CCOCC4)c2C3=O)CCOCC1	13.2 µM	2.9 µM	1.9 µM	1.8 µM
C[N+]1(CCC(=O)Nc2ccc(NC(=O)CC[N+]3(C)CCCC3)c3c2C(=O)c2ccccc2C3=O)CCCC1	5 µM	37 µM	1.5 µM	4.5 µM
O=C(CCN1CCCC1)Nc1cccc2c1C(=O)c1cccc(NC(=O)CCN3CCCC3)c1C2=O	–	0.53 µM	0.32 µM	0.36 µM
C[N+]1(CCC(=O)Nc2ccc3c(c2)C(=O)c2ccc(NC(=O)CC[N+]4(C)CCCC4)cc2C3=O)CCCC1	–	2 µM	0.56 µM	1.35 µM
O=C(CCN1CCOCC1)Nc1cccc2c1C(=O)c1c(NC(=O)CCN3CCOCC3)cccc1C2=O	> 50 µM	> 25 µM	> 25 µM	21.5 µM
C[N+]1(CCC(=O)Nc2cccc3c2C(=O)c2c(NC(=O)CC[N+]4(C)CCCC4)cccc2C3=O)CCCC1	8.2 µM	5 µM	0.6 µM	1.68 µM
CC[N+](C)(CC)CCC(=O)Nc1ccc(NC(=O)CC[N+](C)(CC)CC)c2c1C(=O)c1ccccc1C2=O	3.1 µM	> 25 µM	4.25 µM	6.3 µM
C[N+]1(CCC(=O)Nc2cccc3c2C(=O)c2cccc(NC(=O)CC[N+]4(C)CCCCC4)c2C3=O)CCCCC1	8.6 µM	8.3 µM	2 µM	2.1 µM
O=C(CCN1CCCCC1)Nc1cccc2c1C(=O)c1c(NC(=O)CCN3CCCCC3)cccc1C2=O	3.7 µM	2.35 µM	0.54 µM	1.95 µM
O=C(CCN1CCOCC1)Nc1cccc2c1C(=O)c1cccc(NC(=O)CCN3CCOCC3)c1C2=O	> 50 µM	> 25 µM	> 25 µM	> 25 µM
C[N+]1(CCC(=O)Nc2cccc3c2C(=O)c2c(NC(=O)CC[N+]4(C)CCOCC4)cccc2C3=O)CCOCC1	10 µM	2.6 µM	0.51 µM	0.58 µM
CCN(CC)CCC(=O)Nc1cccc2c1C(=O)c1cccc(NC(=O)CCN(CC)CC)c1C2=O	2.7 µM	0.62 µM	0.32 µM	0.32 µM
C[N+](C)(C)CCC(=O)Nc1ccc2c(c1)C(=O)c1cc(NC(=O)CC[N+](C)(C)C)ccc1C2=O	14.5 µM	4 µM	0.44 µM	1.3 µM
O=C(CCN1CCCC1)Nc1ccc2c(c1)C(=O)c1cc(NC(=O)CCN3CCCC3)ccc1C2=O	2 µM	2.3 µM	1.2 µM	1.8 µM
O=C(CCN1CCCCC1)Nc1cccc2c1C(=O)c1cccc(NC(=O)CCN3CCCCC3)c1C2=O	2.3 µM	0.82 µM	0.435 µM	0.42 µM
CN(C)CCC(=O)Nc1cccc2c1C(=O)c1c(NC(=O)CCN(C)C)cccc1C2=O	6.4 µM	1.65 µM	0.33 µM	1.35 µM
C[N+]1(CCC(=O)Nc2ccc3c(c2)C(=O)c2cc(NC(=O)CC[N+]4(C)CCOCC4)ccc2C3=O)CCOCC1	16.5 µM	2.95 µM	0.52 µM	1.1 µM
CC[N+](C)(CC)CCC(=O)Nc1cccc2c1C(=O)c1c(NC(=O)CC[N+](C)(CC)CC)cccc1C2=O	7.5 µM	4.6 µM	0.55 µM	1.65 µM
C[N+](C)(C)CCC(=O)Nc1cccc2c1C(=O)c1cccc(NC(=O)CC[N+](C)(C)C)c1C2=O	13.2 µM	5.8 µM	1.7 µM	1.75 µM

Structure (SMILES)	IC50 [1]	IC50 (SK-OV-3)	IC50 (A2780)	IC50 (CH1)
CCN(CC)CCC(=O)Nc1cccc2c1C(=O)c1c(NC(=O)CCN(CC)CC)cccc1C2=O	4.2 µM	5.2 µM	0.64 µM	5.3 µM
CC[N+](C)(CC)CCC(=O)Nc1ccc2c(c1)C(=O)c1ccc(NC(=O)CC[N+](C)(CC)CC)cc1C2=O	–	6.4 µM	2.1 µM	1.9 µM
C[N+]1(CCC(=O)Nc2ccc3c(c2)C(=O)c2cc(NC(=O)CC[N+]4(C)CCCC4)ccc2C3=O)CCCC1	16 µM	4.7 µM	0.48 µM	1.6 µM
C[N+]1(CCC(=O)Nc2ccc3c(c2)C(=O)c2cc(NC(=O)CC[N+]4(C)CCCCC4)ccc2C3=O)CCCCC1	7.8 µM	2.2 µM	0.18 µM	1.05 µM
O=C(CCN1CCOCC1)Nc1ccc2c(c1)C(=O)c1ccc(NC(=O)CCN3CCOCC3)cc1C2=O	–	> 25 µM	> 25 µM	14 µM
C[N+]1(CCC(=O)Nc2cccc3c2C(=O)c2c(NC(=O)CC[N+]4(C)CCCCC4)cccc2C3=O)CCCCC1	7.8 µM	4.6 µM	0.52 µM	1.12 µM
O=C(CCN1CCCC1)Nc1ccc2c(c1)C(=O)c1ccc(NC(=O)CCN3CCCC3)cc1C2=O	1.8 µM	38 µM	39 µM	49 µM
C[N+]1(CCC(=O)Nc2cccc3c2C(=O)c2cccc(NC(=O)CC[N+]4(C)CCCC4)c2C3=O)CCCC1	8.8 µM	10 µM	2.2 µM	2.25 µM
CC[N+](C)(CC)CCC(=O)Nc1cccc2c1C(=O)c1cccc(NC(=O)CC[N+](C)(CC)CC)c1C2=O	16.8 µM	10 µM	1.9 µM	2.05 µM
O=C(CCN1CCCC1)Nc1ccc(NC(=O)CCN2CCCC2)c2c1C(=O)c1ccccc1C2=O	–	0.39 µM	0.0025 µM	0.019 µM
CCN(CC)CCC(=O)Nc1ccc2c(c1)C(=O)c1ccc(NC(=O)CCN(CC)CC)cc1C2=O	3.5 µM	3.15 µM	2.35 µM	3.15 µM
CN(C)CCC(=O)Nc1cccc2c1C(=O)c1cccc(NC(=O)CCN(C)C)c1C2=O	1.3 µM	0.62 µM	0.35 µM	0.37 µM
C[N+](C)(C)CCC(=O)Nc1cccc2c1C(=O)c1c(NC(=O)CC[N+](C)(C)C)cccc1C2=O	4.4 µM	2.2 µM	0.53 µM	1.4 µM
CC[N+](C)(CC)CCC(=O)Nc1ccc2c(c1)C(=O)c1cc(NC(=O)CC[N+](C)(CC)CC)ccc1C2=O	> 20 µM	2 µM	0.33 µM	1.13 µM
O=C(CCN1CCCC1)Nc1cccc2c1C(=O)c1c(NC(=O)CCN3CCCC3)cccc1C2=O	–	1.2 µM	0.295 µM	1.28 µM
CN(C)CCC(=O)Nc1ccc2c(c1)C(=O)c1ccc(NC(=O)CCN(C)C)cc1C2=O	4.1 µM	–	–	–
O=C(CCN1CCCCC1)Nc1ccc2c(c1)C(=O)c1cc(NC(=O)CCN3CCCCC3)ccc1C2=O	3.1 µM	3.7 µM	0.48 µM	3.15 µM
CN(C)CCC(=O)Nc1ccc2c(c1)C(=O)c1cc(NC(=O)CCN(C)C)ccc1C2=O	4.7 µM	4.15 µM	2.1 µM	4.4 µM
CCN(CC)CCC(=O)Nc1ccc2c(c1)C(=O)c1cc(NC(=O)CCN(CC)CC)ccc1C2=O	4.3 µM	7.2 µM	2.1 µM	4.6 µM
O=C(CCN1CCOCC1)Nc1ccc2c(c1)C(=O)c1cc(NC(=O)CCN3CCOCC3)ccc1C2=O	> 50 µM	> 100 µM	5.3 µM	7.5 µM
